We go through 10 compounds from ChEMBL document CHEMBL4196186, “Absolute Configurations and Bioactivities of Guaiane-Type Sesquiterpenoids Isolated from Pogostemon cablin” (J Nat Prod, 2018).

Usually pIC50 stands for the IC50 on a negative log10 scale, so that one unit is a factor of ten. Low values mean a large IC50, high ones a small IC50. A word on the pEC50: it is the EC50 on a negative log10 scale, so that one unit is a factor of ten. Usually MIC stands for the lowest concentration that inhibits growth of the organism. Low values mean a more susceptible organism, high ones a less susceptible organism.

In one assay the test system is MCF7. Kind of assay: Cytotoxicity against human MCF7 cells after 48 hrs by MTT assay. The note with it: MCF7, 48 h. The format is functional, cell-based. In general terms: Formazan colour is commonly taken as a measure of viable cells.
A short description of assay [1]: Cytotoxicity against human […] cells after 48 hrs by MTT assay. It is filed as functional, cell-based.
In assay [2] the test system is PC-12. As to the kind of experiment: Neuroprotective activity against glutamate-induced cell damage in rat PC12 cells assessed as cell viability at 50 uM pretreated followed by glutamate challenge and measured after 24 hrs by MTT assay (reference value: 49.14 +/- 3.15%). The note with it: read-out: Activity. It is filed as functional.
Assay [3] deals with Staphylococcus aureus. Kind of assay: Antibacterial activity against Staphylococcus aureus ATCC 25923 after 24 hrs by double dilution method. The format is functional, organism-based.
The subject of the next assay is Escherichia coli. As to the kind of experiment: Antibacterial activity against Escherichia coli ATCC 25922 after 24 hrs by double dilution method. It is filed as functional, organism-based.
In the next assay the test system is A549. As to the kind of experiment: Cytotoxicity against human A549 cells after 48 hrs by MTT assay. The format is functional, cell-based. The note with it: A549, 48 h.
The subject of assay [4] is Staphylococcus aureus. Kind of assay: Antibacterial activity against methicillin-resistant Staphylococcus aureus ATCC 43300 after 24 hrs by double dilution method. The format is functional, organism-based.
In assay [5] the test system is Thoracic aorta. As to the kind of experiment: Vasorelaxant activity in Sprague-Dawley rat thoracic aortic ring assessed as inhibition of KCl-induced contraction at 50 uM. It is filed as functional, tissue-based. A digest of the protocol: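 Rat aortic rings contracted with KCl; relaxation measured with test agent at a single concentration of 50 μM. Methoxyverapamil and phentolamine mesylate were the positive controls.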

Another assay relates to SGC-7901. Kind of assay: Cytotoxicity against human SGC7901 cells after 48 hrs by MTT assay. The note with it: SGC-7901, 48 h. It is filed as functional, cell-based.
The test system of assay [6] is PC-12. As to the kind of experiment: Neuroprotective activity against glutamate-induced cell damage in rat PC12 cells assessed as increase in cell viability at 10 uM pretreated followed by glutamate challenge and measured after 24 hrs by MTT assay. It is filed as functional, cell-based.
The subject of assay [7] is Thoracic aorta. Kind of assay: Vasorelaxant activity in Sprague-Dawley rat thoracic aortic ring assessed as inhibition of KCl-induced contraction. The format is functional, tissue-based. A digest of the protocol:
(§1)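 Rat aortic rings precontracted with phenylephrine (PHE) or KCl; relaxation measured over a range of concentrations and EC50 derived. Positive controls were phentolamine mesylate and methoxyverapamil.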

For assay [8], the system named is Thoracic aorta. As to the kind of experiment: Vasorelaxant activity in Sprague-Dawley rat thoracic aortic ring assessed as inhibition of phenylephrine-induced contraction. The format is functional, tissue-based. Put shortly: as §1
In another assay the test system is Candida albicans. Kind of assay: Antifungal activity against Candida albicans CMCC 98001 after 24 hrs by double dilution method. The note with it: CMCC 98001, 24 h. It is filed as functional.

pEC50, pIC50: −log10 of the molar value. In brackets after ≈: the same amount, converted by molar mass. Activity calls are given as the source filed them. The calls are words filed in the database; no cut-off is given here.

For `C=C(C)[C@@H]1CC[C@H](C)[C@@H](CCC(C)=O)C(=O)C1`, the pIC50 (with MCF7; in assay [1]; with A549; in the assay with SGC-7901) was under 4.30 in each case. Also, the viability at 50 µM in the assay on PC-12 [2] was determined as 75.7%. Further, the outcome with Staphylococcus aureus [3], with Escherichia coli and in the assay with Staphylococcus aureus [4] was inactive. The inhibition entry in the assay with Thoracic aorta [5] is “inactive”.

On to `COCCOC(=O)C1=C(C)NC(C)=C(C(=O)OC(C)C)C1c1cccc([N+](=O)[O-])c1` (centres undefined), for which the result in the assay with PC-12 [6] was Active.

For `C=C(C)[C@@H]1CC[C@H](C)[C@]23CC[C@](C)(O)[C@@]2(C1)O3`, the negative logarithm of the IC50 (pIC50) (with MCF7; in assay [1]; with A549; with SGC-7901) was under 4.30 in each case. Further, the viability at 50 µM with PC-12 [2] came to 65.5%. For the same compound, the result with Staphylococcus aureus [3], in the assay with Escherichia coli and with Staphylococcus aureus [4] was inactive. For the same compound, the inhibition result in the assay on Thoracic aorta [5] is “inactive”.

In the case of `C=C(C)[C@@H]1CCC(C)=C2C(=O)C=C(C)[C@@H]2C1`, the pIC50 (in the assay with MCF7; in assay [1]; in the assay with A549; in the assay with SGC-7901) was under 4.30 each time. Further, the outcome in the assay with Staphylococcus aureus [3], in the assay on Escherichia coli and with Staphylococcus aureus [4] was inactive. The inhibition entry in the assay on Thoracic aorta [5] is “inactive”.

For `C=C(C)[C@@H]1C[C@@H](O)C(=C)C2=CC[C@H](C)[C@@H]2C1`, the pIC50 (with MCF7; in assay [1]; in the assay on A549; in the assay with SGC-7901) was under 4.30 throughout. In addition, the result in the assay with Staphylococcus aureus [3], in the assay with Escherichia coli and in the assay on Staphylococcus aureus [4] was inactive. In addition, in the assay on Thoracic aorta [5], the inhibition result is “inactive”.

With `C=C(C)[C@@H]1CC[C@H](C)[C@H](CCC(C)=O)C(=O)C1`, the pIC50 (with MCF7; in assay [1]; in the assay with A549; in the assay on SGC-7901) was under 4.30 throughout. Besides, in the assay with PC-12 [2], the viability at 50 µM came out at 78.7%. The result in the assay on Staphylococcus aureus [3], in the assay on Escherichia coli and in the assay with Staphylococcus aureus [4] was inactive. Further, the inhibition result in the assay with Thoracic aorta [7] is “Active”.

For the compound `C=C(C)[C@@H]1CC[C@@](C)(O)C2=C[C@@H](O)[C@H](C)[C@@H]2C1`, the pIC50 (in the assay on MCF7; in assay [1]; with A549; in the assay with SGC-7901) was under 4.30 throughout. The outcome in the assay with Staphylococcus aureus [3], in the assay on Escherichia coli and with Staphylococcus aureus [4] was inactive. The inhibition entry with Thoracic aorta [5] was “inactive”.

With `C=C(C)[C@@H]1CC[C@H](C)[C@@]23O[C@]2(C1)[C@@H](C)C[C@H]3O`, the pIC50 (with MCF7; in assay [1]; with A549; in the assay on SGC-7901) was under 4.30 throughout. Besides, the pEC50 in the assay with Thoracic aorta [8] was 5.80; in the assay on Thoracic aorta [7], 4.62. In addition, the inhibition result with Thoracic aorta [8] and in the assay on Thoracic aorta [7] was “Dose-dependent effect” each time. The outcome in the assay on Staphylococcus aureus [3], with Escherichia coli and in the assay with Staphylococcus aureus [4] was inactive. The compound also returned an MIC against Candida albicans of 300 µM (≈ 70.9 µg/mL).

Turning to `C=C(C)[C@@H]1CC[C@](C)(O)[C@@H]2CC[C@H](C)[C@]2(O)C1`, the pIC50 (in the assay with MCF7; in assay [1]; with A549; with SGC-7901) was under 4.30 throughout. Further, in the assay on PC-12 [2], the viability at 50 µM is 66.1%. Also, the result in the assay on Staphylococcus aureus [3], with Escherichia coli and in the assay on Staphylococcus aureus [4] was inactive. In addition, the inhibition result with Thoracic aorta [5] is “inactive”.

For the compound `C=C(C)[C@@H]1CCC(=C)[C@]2(O)[C@@H](O)C[C@H](C)[C@@H]2C1`, the pIC50 (in the assay with MCF7; in [1]; in the assay on A549; with SGC-7901) was under 4.30 in each case. Also, the pEC50 in the assay with Thoracic aorta [8] was 5.27. The inhibition entry with Thoracic aorta [8] and in the assay on Thoracic aorta [7] was “Dose-dependent effect” throughout. The outcome in the assay with Staphylococcus aureus [3], with Escherichia coli and with Staphylococcus aureus [4] was inactive. In addition, the MIC against Candida albicans came to 500 µM (≈ 118 µg/mL).
